Source: PubChem
CRFR2-BP ag: agonists of human CRF-binding protein/CRF-R2 receptor complex; HEK293 CRF-R2/CRF-BP, calcium dye fluorescence (FLIPR); percent of saturating CRF peptide response; activation, % at 13.2 µM; 0.46% of 350,000 active;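 active means activation of at least 50%, plus an integration ratio under a set limit after plate pattern correction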;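 further: plate controls were neutral control wells without compound for no effect and CRF at EC100 for full effect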
OXTR potentiate: potentiates the human oxytocin receptor response; CHO-OTR cells, Fluo-8 calcium fluorescence, potentiator mode; 0% = oxytocin EC15, 100% = EC100; activation, % at 3 µM; 0.061% of 320,000 active; AID 2445;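 active means activation above that plate's cutoff, the mean activation of tested compounds plus 3 SD, cut at about 6.6% in these data, passing the limit was not always enough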;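 further: 100% uses oxytocin at 75 nM as the full agonist control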
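Assay system: CHO cell line stably expressing human OTR. Reagent: EC15 oxytocin agonist. Dosing: single dose, 3.0 µM nominal final compound concentration. Timing: compound 6 min at room temperature before oxytocin, 100 s read. Signal: kinetic Fluo-8 calcium fluorescence. Controls: oxytocin EC15 low and EC100 high.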
V1R ag counter: counter-screen for oxytocin receptor agonists: human V1a receptor agonists | P37288 | CHO-V1R cells, Fluo-8 calcium fluorescence, agonist mode; 0% DMSO, 100% 3 nM vasopressin | activation, % at 3 µM | 0.25% of 320,000 active | AID 2797;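 active means activation above the mean activation of all tested compounds plus 3 SD, per screening run, cut at about 20% in these data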;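 further: signal is peak over basal fluorescence ratio across a 100 second FLIPR read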
Target sequence (P37288 whole entry, looked up): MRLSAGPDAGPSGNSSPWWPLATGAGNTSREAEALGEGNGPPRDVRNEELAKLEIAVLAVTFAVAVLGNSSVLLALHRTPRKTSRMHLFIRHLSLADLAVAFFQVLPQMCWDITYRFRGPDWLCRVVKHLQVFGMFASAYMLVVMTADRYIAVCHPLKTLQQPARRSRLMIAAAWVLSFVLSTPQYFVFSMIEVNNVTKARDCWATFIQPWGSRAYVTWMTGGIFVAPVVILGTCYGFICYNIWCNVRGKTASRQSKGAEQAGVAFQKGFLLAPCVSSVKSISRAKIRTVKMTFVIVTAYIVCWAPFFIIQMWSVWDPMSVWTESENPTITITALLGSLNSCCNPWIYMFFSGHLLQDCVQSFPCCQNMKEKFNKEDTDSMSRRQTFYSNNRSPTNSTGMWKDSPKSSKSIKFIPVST
OXTR agonist: human OXTR agonism | activation, % at 3 µM | 0.32% of 320,000 active | CHO-OTR cells, Fluo-8 calcium fluorescence; normalized: DMSO 0%, oxytocin 100%;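 active means activation above the mean of all tested compounds plus 3 SD, cutoff set per screening run, cut at about 20% in these data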;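 further: peak over basal fluorescence ratio from a 100 s FLIPR kinetic read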
TRPML3 ag: activates the human TRPML3 channel; Q8TDD5; HEK293 TRPML3-YFP, Fluo-8 calcium fluorescence; 100% = the carbachol control signal; activation, % at 3 µM; 0.29% of 220,000 active; AID 1448;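 active means activation above its plate's cutoff, the mean activation of the plate's test wells plus 3 SD, cut at about 12% in these data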;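 further: 0% = DMSO only wells and 100% = carbachol wells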
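Material: TRPML3-YFP stable HEK293 cells | Dosing: One concentration, 3 µM nominal, 0.3% DMSO | Timing: 125 s total fluorescence read per well | Technique: Fluo-8 calcium dye fluorescence, ex 470-495, em 515-575 nm | Measure: Percent activation from peak-to-basal fluorescence ratio, scaled between DMSO and carbachol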
TRPN1 ag: zebrafish TRPN1 (NompC) channel agonism; HEK293 zebrafish TRPN1-YFP, Fluo-8 calcium fluorescence; 100% = response to 87 µM carbachol; activation, % at 3 µM; 0.18% of 220,000 active; AID 1424;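 active means activation above its plate's cutoff, the mean activation of test wells on that plate plus 3 SD, cut at about 19% in these data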;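 further: 0% = DMSO alone and 100% = 87 µM carbachol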
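Material: zebrafish TRPN1-YFP in HEK293 cells. Doses: one dose of 3 µM, 0.3% DMSO. Incubation: dye 1 h 37 °C plus 30 min RT. Measured by: intracellular calcium fluorescence with Fluo-8.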
Active calls of the source: *; . = not tested or not shown. Most compounds without a hit are left out; they make up all but 0.85% or so of the library.

SMILES | CRFR2-BP ag | OXTR potentiate | V1R ag counter | OXTR agonist | TRPML3 ag | TRPN1 ag
COc1ccccc1NC(=O)/C(C#N)=C/c1cc([N+](=O)[O-])ccc1N1CCCC1 | 91.8* | -3.9 | 0.1 | -0.8 | -0.1 | 0.8
COC(=O)c1sccc1NC(=O)Nc1cccc([N+](=O)[O-])c1 | -1.7 | -1.1 | 0.1 | -0.7 | . | .
O=C(CCc1ccccc1)NNC(=S)NC(=O)c1ccccc1 | 79.5* | -6.4 | 0.8 | 2.8 | 0.8 | -0.9
Cc1cc(C)nc(/N=C(\N)Nc2cccc(OCc3ccccc3)c2)n1 | 107.7* | -10.1 | 49.7* | 46.1* | 61.2* | 72.3*
C=CCSc1nc2sc3c(c2c(=O)[nH]1)CC(C)(CC)OC3 (configuration not stated) | -0.6 | -10.8 | -0.6 | -1.8 | . | .
Nc1nonc1-n1nnc(C(=O)N/N=C/c2cccnc2)c1CSc1ccccc1 | -1.4 | -6.7 | 15.2 | 9.8 | . | .
N#Cc1c(NC(=O)c2ccccc2)sc2c1CCCCC2 | 0.6 | 12.1 | -0.2 | -1.5 | -0.7 | -1.7
CCCCCCc1cc2cc(-c3nnc(-c4ccccc4O)o3)c(=O)oc2cc1O | 231.9* | -4.1 | 7.3 | 11.1 | 2.1 | 5.3
Cc1cccc(C)c1NC(=O)COC(=O)c1c2c(nc3ccccc13)/C(=C\c1ccc3c(c1)OCO3)CCC2 | 95.5* | -5.1 | 51.5* | 52.2* | 39.5* | 134.6*
O=C(NCc1cccs1)c1cc(S(=O)(=O)N2CCOCC2)c(Cl)cc1Cl | -0.3 | -6.0 | 3.5 | 1.3 | . | .
COc1ccccc1CC(=O)N1CCC(n2nccc2NC(=O)C2CCOC2)CC1 (configuration not stated) | 0.3 | -4.5 | 0.0 | 0.9 | . | .
Clc1ccc(NN(Cc2ccncc2)c2ccc(Cl)cc2)cc1 | 51.4* | . | . | . | . | .
CCCc1cc(C(=O)OCC(=O)N2CCN(c3ccc(OC)cc3)CC2)sc1C | -2.7 | -7.3 | 2.4 | 0.0 | . | .
Clc1ccc(C2=CC(c3ccco3)n3ncnc3N2)cc1 (configuration not stated) | 348.7* | -11.2 | 11.7 | 7.8 | 0.4 | 0.4
Cc1ccc(NC(=O)CCS(=O)(=O)c2cc3c(cc2Cl)NC(=O)CO3)cc1 | -0.7 | 0.8 | -0.1 | 0.7 | . | .
COc1cc(S(=O)(=O)N2CCN(C)CC2)ccc1Cl | 0.5 | 4.5 | 1.2 | 0.0 | 0.1 | -0.5
Cc1ccc(-c2cc(Cc3ccncc3)c(=O)[nH]n2)cc1 | -0.8 | -0.1 | 0.2 | -2.8 | 0.3 | 0.0
CCn1cc(S(=O)(=O)NCc2ccc(OC)cc2)cn1 | 1.3 | -0.6 | 1.8 | -1.0 | . | .
O=c1oc2c(CN3CCCCC3)c(O)ccc2cc1-c1nc2ccccc2[nH]1 | 97.4* | . | . | . | . | .
COC(=O)c1scc2c(=O)cc(C(F)(F)F)[nH]c12 | 62.7* | -1.3 | 1.6 | 0.5 | -0.3 | 1.6
C#CCOCCOCCOCCNc1nc(N2CCN(C(=O)CCCCCCCCCCNC(=O)[C@@H](CCC(=O)O)n3cc(CCCCCN)nn3)CC2)nc(N2CCN(C(=O)CCCCCCCCCCNC(=O)[C@H]([C@@H](C)CC)n3cc(CCCCCN)nn3)CC2)n1 | 37.2 | -12.9 | 12.1 | 15.2 | . | .
COCCn1c(C)cc(C(=O)CSc2ccc(NC(C)=O)cc2)c1C | 62.4* | -12.7 | 1.3 | 0.5 | 1.2 | -0.5
Cc1cc(C)nc(/N=C(\N)Nc2ccc(OCc3ccccc3)cc2)n1 | 124.4* | -17.5 | 76.8* | 75.1* | 101.5* | 111.5*
CC(C)Cc1ccc(C(C)C(=O)Nc2ccccc2O)cc1 (configuration not stated) | 77.4* | -34.5 | 39.8* | 42.0* | 22.2* | 46.1*
CCN(CC)c1ccc2cc(-c3nc(-c4cc5ccccc5oc4=O)cs3)c(=O)oc2c1 | 194.9* | . | . | . | . | .
SMILES | CRFR2-BP ag | OXTR potentiate | V1R ag counter | OXTR agonist | TRPML3 ag | TRPN1 ag
Nc1ccc(/C=C/C(=O)c2cccs2)cc1 | 102.5* | -15.7 | 14.5 | 19.0 | 10.9 | 15.3
C#CCOCCOCCOCCNc1nc(N2CCN(C(=O)CCCCCCCCCCNC(=O)[C@H](CCCCN)n3cc(C)nn3)CC2)nc(N2CCN(C(=O)CCCCCCCCCCNC(=O)[C@H](CCCCN)n3cc(CCCC(=O)O)nn3)CC2)n1 | 2.1 | -7.8 | 6.2 | 1.6 | . | .
CN(C)S(=O)(=O)N1CCN(CC(=O)Nc2ccc(Br)cc2)CC1 | 7.0 | -10.1 | 0.8 | 1.7 | . | .
CCC1CCCCN1S(=O)(=O)c1ccc(C(=O)Nc2nnc(-c3ccccc3Cl)o2)cc1 (configuration not stated) | 125.9* | -1.4 | 0.2 | -0.7 | 0.8 | -0.9
CC(C)Cc1nnc(NC(=O)c2ccc3c(c2)OCCO3)s1 | 1.0 | -5.5 | 2.0 | 1.5 | . | .
COc1ccc(-c2nnc(NC(=O)c3ccc(S(=O)(=O)N4COCC4(C)C)cc3)o2)cc1 | -0.2 | 0.9 | 0.6 | 6.4 | 0.0 | 1.5
CCOC(=O)c1c(C)[nH]c(-c2csc(N)n2)c1C | 4.9 | . | . | . | 1.1 | 1.4
N=c1c(S(=O)(=O)c2ccccc2)cc2c(=O)n3ccccc3nc2n1Cc1ccco1 | 88.6* | -13.5 | -0.1 | -2.0 | -0.3 | -0.6
O=C(C[n+]1ccccc1)Nc1ccccc1Br | -0.4 | -1.0 | 1.0 | 0.3 | -0.1 | -0.7
COc1ccc(N2CCN(C(=O)c3ccc(NS(=O)(=O)c4ccc(F)c(F)c4)cc3)CC2)cc1 | -3.0 | -6.2 | 10.8 | 14.3 | -0.3 | -0.9
CCN1C(=O)/C(=C2/Sc3ccccc3N2CC)SC1=S | 4.5 | -4.4 | 1.2 | 0.2 | . | .
CC1=NOC(=O)/C1=C\c1ccc(-c2ccc(Br)cc2)o1 | 69.5* | . | . | . | 0.3 | -0.7
COc1ccc(Cl)cc1NC(=O)CN1CCC(NC(=O)C2CC2)CC1 | 1.4 | -5.5 | 2.0 | 0.6 | . | .
CC(NS(=O)(=O)c1ccc(OCC(=O)NCc2cccnc2)cc1)c1ccccc1 (configuration not stated) | 0.5 | -1.1 | 0.2 | 0.2 | . | .
CC1CN(C(=O)c2ccc(S(=O)(=O)Nc3cccc(C(F)(F)F)c3)cc2)CC(C)O1 (configuration not stated) | 14.7 | -21.1 | 21.4* | 25.8* | . | .
Cc1ccc(Nc2cc(C)nc3nc(C)nn23)cc1 | -4.1 | 12.5* | -1.2 | -2.3 | 0.3 | -0.9
Cc1ccc(NS(=O)(=O)c2ccc(C(=O)N3CC(C)CC(C)C3)cc2)cc1 (configuration not stated) | 117.2* | -22.1 | 42.9* | 69.4* | . | .
Cc1ccccc1S(=O)(=O)Cc1ccc(C(=O)N(C)C2CCCCC2)o1 | 15.6 | -13.5 | 3.1 | 1.7 | . | .
Clc1ccc(CSCCc2ccncc2)cc1 | -0.3 | -15.8 | 1.1 | -0.1 | -1.0 | -1.2
CCN(CC)c1ccc(N=CN2CCOCC2)cc1 | 0.3 | 1.1 | -0.5 | 0.1 | . | .
O=C(C[C@H]1C/C=C\CC[C@H](Cc2ccc(F)cc2)C(=O)O[C@@H](c2ccccc2)CNC1=O)N[C@H](CO)Cc1ccccc1 | 7.7 | -8.8 | 51.9* | 33.3* | . | .
